Reference: ChEMBL document CHEMBL1135740, “Design, synthesis, and activity of a novel series of factor Xa inhibitors: optimization of arylamidine groups” (J Med Chem, 2002)

Columns and labels:
[1] = biological target: T1, Serine protease 1 (Bos taurus, UniProt P00760); test: Inhibitory constant against bovine trypsin for general specificity against serine proteases
T1 sequence (P00760 whole entry): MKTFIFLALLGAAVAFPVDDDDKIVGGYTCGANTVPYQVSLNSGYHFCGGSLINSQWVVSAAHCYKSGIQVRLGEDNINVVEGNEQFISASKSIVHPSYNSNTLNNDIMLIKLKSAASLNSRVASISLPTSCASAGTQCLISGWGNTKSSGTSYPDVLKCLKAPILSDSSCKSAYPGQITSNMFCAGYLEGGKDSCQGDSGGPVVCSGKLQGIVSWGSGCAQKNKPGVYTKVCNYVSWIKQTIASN

[2] = biological target: Prothrombin (Homo sapiens, UniProt P00734); test: Inhibitory constant against human coagulation factor II (thrombin) for selectivity within coagulation cascade
[3] = biological target: Coagulation factor X (Homo sapiens, UniProt P00742); test: Inhibitory constant against human coagulation factor Xa (fXa)
Coagulation factor X, sequence (P00742 41-179 limits assumed): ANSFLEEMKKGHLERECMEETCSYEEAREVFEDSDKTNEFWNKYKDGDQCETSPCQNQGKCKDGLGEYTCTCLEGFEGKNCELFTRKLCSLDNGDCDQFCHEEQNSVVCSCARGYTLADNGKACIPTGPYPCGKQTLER
Coagulation factor X, sequence (P00742 235-488 limits assumed): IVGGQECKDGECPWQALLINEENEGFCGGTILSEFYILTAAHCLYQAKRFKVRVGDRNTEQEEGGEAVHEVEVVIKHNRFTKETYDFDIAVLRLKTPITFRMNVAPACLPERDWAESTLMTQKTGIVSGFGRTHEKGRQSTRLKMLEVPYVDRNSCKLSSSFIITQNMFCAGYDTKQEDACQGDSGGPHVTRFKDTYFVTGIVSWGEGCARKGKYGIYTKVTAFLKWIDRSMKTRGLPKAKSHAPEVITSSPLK

[4] = Plasma concentration after intravenous aministration at 30 min. (1 mg/kg, n=3); format: ADME, organism-based; settings: rat
Method in brief: (§1)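 Rats dosed intravenously at 1 mg/kg (n = 3). Plasma drug concentrations were measured at 30 min and at 1 h (60 min) and reported in µM.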

[5] = Plasma concentration after intravenous aministration at 1hr, (1 mg/kg, n=3); format: ADME, organism-based; settings: rat; method in brief: as §1
[6] = Plasma concentration after intravenous aministration at 60 min. (1 mg/kg, n=3); format: ADME, organism-based; settings: rat; method in brief: as §1
[7] = Plasma concentration after oral aministration at 4 hr. (10 mg/kg); format: ADME, organism-based; settings: rat
Method in brief: (§2)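 Rats were dosed orally at 10 mg/kg. Plasma drug concentrations were measured at 1, 2 and 4 h and reported in µM.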

[8] = Plasma concentration after oral aministration at 2 hr. (10 mg/kg); format: ADME, organism-based; settings: rat; method in brief: as §2
[9] = Plasma concentration after oral aministration at 1 hr. (10 mg/kg); format: ADME, organism-based; settings: rat; method in brief: as §2

| Structure (SMILES) | Ki [1] | Ki [2] | Ki [3] | other results |
| --- | --- | --- | --- | --- |
| Cc1c(F)c(Oc2cccc(C(=N)N)c2)nc(Oc2cccc(C(=N)N)c2)c1F |  |  |  | concentration at 0.5 h [4]: 100 nM |
| N=C(N)c1cccc(Oc2cc(C(=O)O)cc(Oc3cccc(C(=N)N)c3)n2)c1 |  |  |  | concentration at 0.5 h [4]: 800 nM |
| N=C(N)c1ccc(O)c(Oc2cc(C(=O)O)cc(Oc3cccc(C4=NCCN4)c3)n2)c1 |  |  |  | concentration at 1 h [5]: 1400 nM; concentration at 0.5 h [4]: 3000 nM |
| Cc1c(F)c(Oc2cccc(N(C)C)c2)nc(Oc2cc(C(=N)N)ccc2NS(C)(=O)=O)c1F | > 5000 nM | > 5000 nM | 5500 nM |  |
| Cc1c(F)c(Oc2cccc(C(=O)N(C)C)c2)nc(Oc2cc(C(=N)N)cc(O)c2O)c1F | 1100 nM | 1200 nM | 23 nM |  |
| Cc1c(F)c(Oc2cccc(C(=N)N)c2)nc(Oc2cccc([S+]([O-])N(C)C)c2)c1F (stereo not drawn) | 2400 nM | > 5000 nM | 720 nM |  |
| CCOC(=O)c1cccc(Oc2nc(Oc3cccc(C(=N)N)c3)c(F)c(C)c2F)c1 | > 5000 nM | > 5000 nM | 5200 nM |  |
| Cc1c(F)c(Oc2cccc(C(=N)N)c2)nc(Oc2cccc(N3CCOCC3)c2)c1F | 2000 nM | > 5000 nM | 650 nM |  |
| COc1cc(C(=N)N)cc(Oc2nc(Oc3cccc(C(=O)N(C)C)c3)c(F)c(C)c2F)c1OC | > 5000 nM | > 5000 nM | 180 nM |  |
| N=C(N)c1ccc(O)c(Oc2cc(C(=O)O)cc(Oc3cccc(NCCN)c3)n2)c1 | 350 nM | 3400 nM | 78 nM |  |
| COc1c(O)cc(C(=N)N)cc1Oc1nc(Oc2cccc(C(=O)N(C)C)c2)c(F)c(C)c1F | > 5000 nM | > 5000 nM | 160 nM |  |
| CN1CCN=C1c1cccc(Oc2cc(C(=O)O)cc(Oc3cc(C(=N)N)ccc3O)n2)c1 |  |  |  | concentration at 1 h [6]: 400 nM; concentration at 4 h [7]: 100 nM; concentration at 2 h [8]: 200 nM; concentration at 1 h [9]: 1400 nM; concentration at 0.5 h [4]: 1100 nM |
| Cc1c(F)c(Oc2cccc(C(=N)N)c2)nc(Oc2cccc(C(=O)N3CCOCC3)c2)c1F | > 5000 nM | > 5000 nM | 1400 nM |  |
| CCOC(=O)Cc1cccc(Oc2nc(Oc3cccc(C(=N)N)c3)c(F)c(C)c2F)c1 | > 5000 nM | > 5000 nM | 810 nM |  |
| Cc1c(F)c(Oc2cccc(C(=N)N)c2)nc(Oc2cccc(C(=O)N3CCCC3)c2)c1F | 2800 nM | > 5000 nM | 220 nM |  |
| Cc1c(F)c(Oc2cccc(C(=N)N)c2)nc(Oc2cccc(C(=O)O)c2)c1F | > 5000 nM | > 5000 nM | 5000 nM |  |
| Cc1c(F)c(Oc2cccc(C(=N)N)c2)nc(Oc2cccc([N+](=O)[O-])c2)c1F | > 5000 nM | > 5000 nM | 2500 nM |  |
| Cc1c(F)c(Oc2cccc(C(=N)N)c2)nc(Oc2ccc(Cl)c(N(C)C)c2)c1F | 1000 nM | 5300 nM | 500 nM |  |
| Cc1c(F)c(Oc2cccc(C(=N)N)c2)nc(Oc2cc(O)cc(C(=O)N(C)C)c2)c1F | 1900 nM | 740 nM | > 5000 nM |  |
| CC1(C)CNC(c2cccc(Oc3cc(C(=O)O)cc(Oc4cc(C(=N)N)ccc4O)n3)c2)=N1 | 1400 nM | > 5000 nM | 810 nM |  |
| Cc1c(F)c(Oc2cccc(CCC(=O)N(C)C)c2)nc(Oc2cccc(C(=N)N)c2)c1F | 4900 nM | > 5000 nM | 1300 nM |  |
| CN(C)C(=O)c1cccc(Oc2cc(C(=O)O)cc(Oc3cc(C(=N)N)ccc3O)n2)c1 | 150 nM | 490 nM | 3.1 nM |  |

Further lines, with some results ahead:

| Ki [1] | Ki [2] | Ki [3] | Structure (SMILES) | other results |
| --- | --- | --- | --- | --- |
| 520 nM | 5100 nM | 6 nM | N=C(N)c1cccc(Oc2cc(C(=O)O)cc(Oc3cc(C(=N)N)ccc3O)n2)c1 | concentration at 0.5 h [4]: 1900 nM |
| 2100 nM | > 5000 nM | > 5000 nM | COc1ccc(C(=O)N(C)C)cc1Oc1nc(Oc2cccc(C(=N)N)c2)c(F)c(C)c1F |  |
| 1000 nM | 190 nM | 3 nM | Cc1c(F)c(Oc2cccc(N(C)C)c2)nc(Oc2cc(C(=N)N)ccc2O)c1F |  |
| 470 nM | 880 nM | 8.4 nM | Cc1cn(C)c(-c2cccc(Oc3cc(C(=O)O)cc(Oc4cc(C(=N)N)ccc4O)n3)c2)n1 |  |
| > 5000 nM | > 5000 nM | > 5000 nM | Cc1c(F)c(Oc2cccc(C(=O)N(C)C)c2)nc(Oc2cccc(C(=N)N)c2O)c1F |  |
| 2900 nM | > 5000 nM | 1400 nM | Cc1c(F)c(Oc2cccc(CN)c2)nc(Oc2cccc(C(=N)N)c2)c1F |  |
| 450 nM | 3000 nM | 1400 nM | COc1ccc(Oc2nc(Oc3cccc(C(=N)N)c3)c(F)c(C)c2F)cc1C(=O)N(C)C |  |
| 580 nM | 680 nM | 8 nM | Cc1nccn1-c1cccc(Oc2cc(C(=O)O)cc(Oc3cc(C(=N)N)ccc3O)n2)c1 |  |
